# Compounds with a hit are over-represented: about 3.1% of the library has one in this group of screens.
# GPR7 antagonist – antagonists of human GPR7 (neuropeptides B/W receptor 1) | P48145 | GPR7-expressing cells, fluorescence antagonist assay | inhibition, % at 4.4 µM | 290,000 compounds, 1.1% hits; in the data active means inhibition above about 16%, passing the limit was not always enough;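 further: cells stimulated with the agonist NPW; 0% = agonist with vehicle and 100% = vehicle without agonist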
# OX1R antag-1 – blocks the human orexin 1 receptor; O43613; AID 485270; 330,000 compounds, 1.8% hits; OX1R-expressing cells, FRET antagonist read-out; inhibition, % at 6.6 µM; in the data active means inhibition mostly above about 38%, no sharp cut-off; inactive means mostly below about 40%;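 further: 0% = agonist challenge alone and 100% = reference antagonist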
# Target sequence (O43613 whole entry, looked up): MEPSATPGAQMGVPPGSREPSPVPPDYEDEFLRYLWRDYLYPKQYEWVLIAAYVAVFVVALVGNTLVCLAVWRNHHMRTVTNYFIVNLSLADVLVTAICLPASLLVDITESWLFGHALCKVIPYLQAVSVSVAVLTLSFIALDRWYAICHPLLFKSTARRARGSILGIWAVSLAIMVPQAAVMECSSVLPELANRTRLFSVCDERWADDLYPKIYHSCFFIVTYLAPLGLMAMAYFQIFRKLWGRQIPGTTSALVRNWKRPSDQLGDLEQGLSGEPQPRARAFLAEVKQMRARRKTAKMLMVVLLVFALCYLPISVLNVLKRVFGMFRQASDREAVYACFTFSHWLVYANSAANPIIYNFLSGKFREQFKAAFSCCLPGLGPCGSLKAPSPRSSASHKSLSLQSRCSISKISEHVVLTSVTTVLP
# OX1R antag-2 – blocks the human orexin 1 receptor; AID 434989; 330,000 compounds, 0.43% hits; O43613; CHO/OX1R cells, Fluo-8 calcium fluorescence, orexin A; inhibition, % at 5 µM;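 active means inhibition above its plate's threshold, mean inhibition of all tested compounds on the plate plus 3 SD, cut at about 37% in these data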;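 further: 0% = orexin A challenge wells and 100% = SB-334867-A antagonist wells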
# GalR3 antagonist – antagonists of human GalR3 | HEK293 GalR3-CNG cAMP membrane potential fluorescence; galR3 body fused to GalR1 C-terminus | O60755 | 360,000 compounds, 0.44% hits | AID 651719 | inhibition, % at 3 µM;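 active means inhibition above the screen-wide average plus 3 SD, cut at about 13% in these data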;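 further: forskolin and galanin both at EC90 stimulate the cells; cAMP rise reported by CNG channel membrane potential dye signal; 0% = forskolin plus galanin with DMSO and 100% = forskolin alone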
# CHO parental Ca – counter-screen: ATP calcium response change in parental CHO cells | parental CHO-K1, ATP-induced calcium, Fluo-8 fluorescence | inhibition, % at 5.6 µM | 330,000 compounds, 0.63% hits | AID 463079;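 active means inhibition above that plate's mean sample inhibition plus 3 SD, cut at about 26% in these data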;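 further: 0% = ATP-challenged DMSO wells and 100% = DMSO wells without ATP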
#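 Test system: parental CHO cells; detection: calcium-sensitive Fluo-8 fluorescence; evaluation: percent inhibition of calcium signal; also added: ATP as calcium-mobilizing challenge; repeats: one well per compound; control set: ATP-challenged DMSO wells low, unchallenged DMSO wells high; compound: single nominal dose of 5.6 µM per compound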
# Active calls of the source: *; · = not tested or not shown.
SMILES,GPR7 antagonist,OX1R antag-1,OX1R antag-2,GalR3 antagonist,CHO parental Ca
COc1ccc(CCNC(=O)CCCn2c(=S)[nH]c3cc4c(cc3c2=O)OCO4)cc1OC,·,·,·,2.4,·
Cc1ccc(S(=O)(=O)Nc2ccc(NC(=O)c3c(F)c(F)c(F)c(F)c3F)cc2)cc1,77.6*,-6.0,69.1*,-8.8,43.8*
COc1ccc(NC(=O)CCCC(=O)NCCc2ccc(OC)c(OC)c2)cc1,-7.8,42.9,-9.2,-10.5,-4.2
O=C1c2cccc3c(N4CCCCC4)ccc(c23)C(=O)N1c1ccc(O)cc1,-2.8,10.1,31.7,-1.6,28.0
Cc1ccc(NC(=O)C(C)OC(=O)CCC2CCCCC2)cc1 (stereo not given),·,4.5,-18.7,-4.7,-4.3
COc1cccc(CNC(=O)CN2C(=O)CSc3ccc(S(=O)(=O)N4CCOCC4)cc32)c1,5.4,37.0*,-26.9,-9.5,-29.3
Cc1cc(/C=C2/C(=O)N(C)C(=S)N2C)ccc1N1CCCC1,-11.8,5.5,65.2*,-2.8,41.9*
CCNc1ccc2noc3c2c1C(=O)c1ccccc1-3,-3.5,122.9*,103.1*,-16.7,42.2*
COc1ccc(C(C(=O)NC(C)(C)C)N(Cc2ccco2)C(=O)CCC(=O)Nc2ccccn2)cc1 (stereo not given),-2.3,-8.1,-9.1,-8.6,-8.6
Cc1nc(NS(=O)(=O)c2ccc(Cl)s2)c2c3c(sc2n1)CCCC3,-11.8,18.4,-23.0,-1.1,-6.2
COc1ccccc1Oc1ccc2c(c1)C(=O)N(c1cccc(O)c1)C2=O,0.5,3.3,8.5,-2.2,-6.7
O=[N+]([O-])c1ccc(-c2nnc3cccc(Cl)n23)cc1,-6.0,49.3*,-17.8,-8.9,-7.3
Cc1ccc(S(=O)(=O)N(CCC(=O)NCc2ccccc2F)c2ccccc2)cc1,·,25.5*,-5.9,-1.2,-18.5
CCn1c(SCC(=O)Nc2ccc3c(c2)OCO3)nnc1C(C)C,-15.3,8.8,-10.4,-7.9,4.1
COc1ccc2cc(C(C)C(=O)N3CCC(C(N)=O)CC3)ccc2c1 (stereo not given),5.3,24.3,0.2,-5.7,1.7
Cc1ccc(S(=O)(=O)N(C)C)cc1NC(=O)COC(=O)COc1ccc2c(c1)CCC2,·,18.9,-25.7,-4.2,-18.0
Cc1ccc(S(=O)(=O)N2C[C@H]3[C@H]4C(=O)N(c5ccccc5)C(=O)[C@H]4CC(=O)[C@H]3[C@@H]2c2cccc3ccccc23)cc1,·,·,·,-3.0,·
CCCn1cc(CN2CCC(n3nccc3NC(=O)CCOc3ccccc3)CC2)c(C)n1,-8.8,9.1,-20.5,-4.5,-10.2
CC1=NN(c2ccccc2)C(=O)/C1=C\c1c(C)[nH]n(-c2ccccc2)c1=O,-7.1,5.1,-2.8,-0.6,-4.0
COc1ccc(C(=O)/C=C/Nc2ccc(S(=O)(=O)Nc3cccc(C(C)=O)c3)cc2)cc1,4.2,70.7*,46.7*,-8.0,36.4*
C=CCn1c(SCC#N)nnc1-c1ccc2ncccc2c1,0.2,1.6,-7.3,-3.7,-5.0
CCN(CC)C1CCN(C(=O)CCn2nnnc2CN2CCOCC2)C1 (stereo not given),-5.2,16.6,-7.2,0.2,-0.3
O=C(C(=O)N1CCN(C(=O)c2cc(C(F)(F)F)cc(C(F)(F)F)c2)CC1)c1cccc(C(F)(F)F)c1,·,·,·,2.4,·
CCN1CCc2c(sc(NC(=O)Cc3ccccc3)c2C(N)=O)C1,-0.7,1.1,-5.8,·,0.7
COCC(C)n1c(SCc2nc(N)nc(Nc3ccccc3C)n2)nc2ccccc2c1=O (stereo not given),3.5,29.0,-24.8,-3.1,-25.1
SMILES,GPR7 antagonist,OX1R antag-1,OX1R antag-2,GalR3 antagonist,CHO parental Ca
Cc1cc(C(=O)NCCc2ccc(Cl)cc2)c2ccccc2n1,4.5,50.4*,16.4,-5.0,-14.7
O=C(CN1C(=O)/C(=C\c2ccccc2Br)Oc2ccccc21)NCCCN1CCOCC1,-5.0,49.0*,18.8,0.9,-24.2
O=C(OCC(=O)N1CCN(S(=O)(=O)c2ccc(Cl)cc2)CC1)c1ccc([N+](=O)[O-])o1,19.8*,21.0,-11.9,-5.1,-8.0
CCOc1ccc(C(=O)C[n+]2cccc3cc(C)ccc32)cc1,2.4,47.2*,1.1,-8.6,-9.5
O=C(C1=C(O)C(=O)N(c2nccs2)C1c1ccccc1)c1cc2ccccc2o1 (stereo not given),5.0,6.3,51.7*,-4.1,38.5
CCOc1cc2c(cc1/C=C(/C#N)c1ccc(C(=O)O)cc1)OCO2,-7.7,21.0,11.0,0.6,10.6
CCCCN1C(=O)/C(=C/C=C2\N(C)c3ccccc3C2(C)C)SC1=S,14.0,0.8,51.2*,·,31.5
CC(C)CCC(C(=O)NC(C)c1ccccc1)C(=O)NC(C)c1ccccc1 (stereo not given),-12.0,42.8*,14.1,-8.7,-22.0
CCc1cccc(C)c1NC(=O)CN(C)Cc1ccc(Br)cc1,3.2,21.1,8.6,-6.7,40.5*
COCCNC(=O)C(c1ccc(C)cc1)N(Cc1ccco1)C(=O)CCC(=O)Nc1ccccn1 (stereo not given),1.5,55.7*,3.3,-7.3,-2.9
O=C1CCCC(O)=C1N=Nc1cccc(C(=O)O)c1,-2.6,69.6*,-19.0,-3.6,8.3
COc1ccccc1NC(=O)CSc1nc2ncccc2[nH]1,-11.9,8.5,-21.6,-3.4,-19.4
CCOC(=O)c1c(C)[nH]c(C)c1C(=O)COc1ncnc2cc([N+](=O)[O-])ccc12,-8.3,75.5*,-40.4,-0.2,-19.5
CCN(CC)S(=O)(=O)c1ccc(Cl)c(C(=O)Nc2ccc(Cl)cc2[N+](=O)[O-])c1,-10.9,36.4,13.0,-0.5,49.8*
Cc1cc2oc(=O)cc(CN(C)Cc3ccccc3)c2cc1C(C)C,-31.9,-0.4,12.1,-7.8,30.7*
CCOC(=O)N/N=C\c1ccc(C)s1,2.5,15.3,3.3,-3.3,0.4
COc1ccc(C2OC3=C(Nc4cc(C)c(C)cc4N3)C2=O)cc1 (stereo not given),2.6,20.8,-19.0,-8.8,-6.7
Nc1nc(-c2ccccc2)[nH]c(=O)c1N=O,-5.6,58.5*,-15.8,-8.7,-3.7
CC(NC(=O)COc1ncnc2cc([N+](=O)[O-])ccc12)c1ccccc1 (stereo not given),-4.5,64.1*,-14.0,-1.1,-5.0
O=C(Nc1ccc(S(=O)(=O)N2CCOCC2)cc1)c1ccc(CN2CCc3ccccc3C2)cc1,9.4,47.3,68.7*,·,51.2*
O=C(Cn1nc(-c2ccccc2)ccc1=O)Nc1ccc(N2CCN(C(=O)c3ccccc3)CC2)cc1,19.8*,7.1,-29.8,-4.6,-4.7
c1ccc(-c2c(-c3ccccc3)n(Cc3ccco3)c3ncnc(NCCCn4ccnc4)c23)cc1,6.8,53.5*,21.1,-4.2,27.7
COc1ccccc1NS(=O)(=O)c1cccc(NC(=O)Nc2ccc(Cl)cc2)c1,-4.8,51.8*,50.9*,-5.0,81.9*
CCN1C(=O)N/C(=C/c2ccc(Sc3ccc(C)cc3)o2)C1=O,7.2,52.2,61.1*,-4.7,63.9*
O=C(NCCc1cn2ccccc2n1)C1CCCCC1,19.4*,2.7,-2.5,·,-4.2
Nc1ccc2c(c1)C(=O)CCC2,·,·,·,-6.2,·
CCOC(=O)c1nnn(-c2nonc2N)c1-c1ccccc1,-3.7,10.6,-9.6,-0.8,-20.7
Cc1nn(CC(=O)NC2CCC(C)CC2)c(=O)c(C#N)c1C (stereo not given),·,44.2*,-4.7,1.5,-3.3
